{"source": "ChEMBL document CHEMBL3232989", "about": "“First identification of boronic species as novel potential inhibitors of the Staphylococcus aureus NorA efflux pump” (J Med Chem, 2014)", "key": {"Staphylococcus aureus [1]": {"test_system": "Staphylococcus aureus", "experiment": "Antibacterial activity against fluoroquinolone-resistant Staphylococcus aureus 1199B expressing NorA after 24 hrs by microdilution method", "type": "functional", "summary_of_the_method": "(§1)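 Broth microdilution in Mueller–Hinton broth, 10^6 CFU/mL per well from an 18 h 37 °C culture. Compounds come from 10 mg/mL DMSO stocks as 2-fold serial dilutions, top 128 mg/L. Plates run 24 h at 37 °C and are read at 620 nm and visually. MIC is the lowest concentration with complete growth inhibition. Duplicates; 2-fold variance accepted.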"}, "Staphylococcus aureus [2]": {"test_system": "Staphylococcus aureus", "experiment": "Antibacterial activity against Staphylococcus aureus ATCC 25923 after 24 hrs by microdilution method", "type": "functional", "conditions": "ATCC 25923, 24 h", "summary_of_the_method": "as §1"}}}
{"compound": "CC[C@H]1OC(=O)[C@H](C)[C@@H](O[C@H]2C[C@@](C)(OC)[C@@H](O)[C@H](C)O2)[C@H](C)[C@@H](O[C@@H]2O[C@H](C)C[C@H](N(C)C)[C@H]2O)[C@](C)(O)C[C@@H](C)C(=O)[C@H](C)[C@@H](O)[C@]1(C)O", "note": "[ERYTHROMYCIN]", "values": [{"measurement": "MIC", "setting": "Staphylococcus aureus [1]", "result": 128, "unit": "µg/mL"}, {"measurement": "MIC", "setting": "Staphylococcus aureus [2]", "result": 0.5, "unit": "µg/mL"}]}
